# Data: ChEMBL document CHEMBL3763019, “Discovery of benzenesulfonamide derivatives as potent PI3K/mTOR dual inhibitors with in vivo efficacies against hepatocellular carcinoma” (Bioorg Med Chem, 2016)
# Experiments:
# [1] = Antiproliferative activity against human TK10 cells incubated for 48 hrs by sulforhodamine B assay; type: functional; conditions: TK-10, 48 h
# [2] = Antiproliferative activity against human NCI60 incubated for 48 hrs by sulforhodamine B assay; type: functional; conditions: NCI60, 48 h
# How it was run: (§1)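 Run externally by the US National Cancer Institute as part of its 60 human cancer cell line cytotoxicity screen (NCI-60).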
# 786-0 = test: Antiproliferative activity against human 786-0 cells incubated for 48 hrs by sulforhodamine B assay; type: functional; conditions: 786-0, 48 h; how it was run: as §1
# [3] = Antiproliferative activity against human OVCAR3 cells incubated for 48 hrs by sulforhodamine B assay; type: functional; conditions: OVCAR-3, 48 h; how it was run: as §1
# K562 = test: Antiproliferative activity against human K562 cells incubated for 48 hrs by sulforhodamine B assay; type: functional; conditions: K562, 48 h; how it was run: as §1
# MDA-MB-231 = test: Cytotoxicity against human MDA-MB-231 cells after 72 hrs by MTT assay; type: functional, cell-based; conditions: MDA-MB-231, 72 h
# How it was run: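 Log-phase cells at 40,000–50,000 cells/mL in DMEM with 10% FBS and antibiotics were seeded and cultured overnight at 37 °C, 5% CO₂. Compounds were diluted in DMSO/PBS from 10^-4 to 10^-9 M and applied for 72 h. MTT (5 mg/mL stock) was then added for 4 h and absorbance read at 570 nm. IC50 came from nonlinear regression on triplicate wells, averaged.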
# SK-MEL-28 = test: Antiproliferative activity against human SK-MEL-28 cells incubated for 48 hrs by sulforhodamine B assay; type: functional; conditions: SK-MEL-28, 48 h; how it was run: as §1
# [4] = Antiproliferative activity against human SKOV3 cells incubated for 48 hrs by sulforhodamine B assay; type: functional; conditions: SK-OV-3, 48 h; how it was run: as §1
# [5] = Antitumor activity against human Bel7404 cells xenografted in BALB/c nude mouse assessed as reduction in tumor volume at 30 mg/kg, po qd for 14 consecutive days relative to control; type: functional, BEL-7404; parameters: scale not given: the % may be the effect or the level left
# How it was run: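 Male BALB/c nude mice carried implanted BEL-7404 tumours and were randomized once tumours reached 100–300 mm³ (about 12 days); there were 6 per treated group and 8 controls. Drug in 5% polysorbate 80/water was given orally once daily for 14 days from day 13. Tumour volume (1/2·a·b·b) and body weight were tracked, with sacrifice on day 29. The read-out was relative tumour volume versus vehicle, reported as mean SE.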
# [6] = Antiproliferative activity against human HCT116 cells incubated for 48 hrs by sulforhodamine B assay; type: functional; conditions: HCT-116, 48 h; how it was run: as §1
# [7] = Antiproliferative activity against human DU145 cells incubated for 48 hrs by sulforhodamine B assay; type: functional; conditions: DU-145, 48 h; how it was run: as §1
# [8] = Antiproliferative activity against human Caki1 cells incubated for 48 hrs by sulforhodamine B assay; type: functional; conditions: CAKI-1, 48 h; how it was run: as §1
# SK-MEL-5 = test: Antiproliferative activity against human SK-MEL-5 cells incubated for 48 hrs by sulforhodamine B assay; type: functional; conditions: SK-MEL-5, 48 h; how it was run: as §1
# [9] = molecular target: Phosphatidylinositol 4,5-bisphosphate 3-kinase catalytic subunit gamma isoform (Homo sapiens, UniProt P48736); test: Inhibition of PI3K-gamma (unknown origin) after 40 mins by ADP-Glo luminescent kinase assay
# Chain of Phosphatidylinositol 4,5-bisphosphate 3-kinase catalytic subunit gamma isoform (P48736 whole entry, canonical isoform): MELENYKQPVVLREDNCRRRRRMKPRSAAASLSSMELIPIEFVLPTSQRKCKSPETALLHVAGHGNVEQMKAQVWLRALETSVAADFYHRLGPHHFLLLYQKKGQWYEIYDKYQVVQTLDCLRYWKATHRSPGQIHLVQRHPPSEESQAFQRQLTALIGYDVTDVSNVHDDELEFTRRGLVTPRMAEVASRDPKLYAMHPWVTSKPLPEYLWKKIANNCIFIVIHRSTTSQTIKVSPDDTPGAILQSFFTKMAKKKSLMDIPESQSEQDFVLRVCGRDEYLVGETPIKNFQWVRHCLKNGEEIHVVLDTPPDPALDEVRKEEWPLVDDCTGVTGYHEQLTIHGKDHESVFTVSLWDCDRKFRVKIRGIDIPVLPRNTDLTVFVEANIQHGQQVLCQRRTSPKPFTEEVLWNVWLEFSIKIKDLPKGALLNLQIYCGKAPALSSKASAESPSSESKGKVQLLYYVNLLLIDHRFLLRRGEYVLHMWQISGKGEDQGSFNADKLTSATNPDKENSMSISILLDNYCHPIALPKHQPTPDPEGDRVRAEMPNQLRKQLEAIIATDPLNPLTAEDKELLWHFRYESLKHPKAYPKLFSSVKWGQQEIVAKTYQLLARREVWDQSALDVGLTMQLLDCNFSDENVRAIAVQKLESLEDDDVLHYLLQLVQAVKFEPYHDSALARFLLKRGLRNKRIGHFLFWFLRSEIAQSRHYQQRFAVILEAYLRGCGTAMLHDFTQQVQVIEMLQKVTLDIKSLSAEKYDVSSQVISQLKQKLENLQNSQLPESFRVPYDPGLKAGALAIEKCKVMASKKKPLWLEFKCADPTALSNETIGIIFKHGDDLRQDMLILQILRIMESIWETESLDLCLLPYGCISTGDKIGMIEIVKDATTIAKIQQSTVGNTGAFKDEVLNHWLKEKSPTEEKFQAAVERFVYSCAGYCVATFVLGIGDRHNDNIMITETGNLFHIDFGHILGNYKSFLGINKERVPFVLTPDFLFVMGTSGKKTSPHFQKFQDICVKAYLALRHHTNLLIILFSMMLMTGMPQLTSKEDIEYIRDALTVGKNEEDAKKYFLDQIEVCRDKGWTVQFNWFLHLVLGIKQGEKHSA
# How it was run: (§2)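 Final enzyme was PI3Kβ 4.8 nM and PI3Kγ 7.6 nM. ADP-Glo reagent stopped the reaction (40 min), then detection reagent was added (60 min) and luminescence read. Percent inhibition was derived from RLU.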
# [10] = Half life in rat liver microsomes; type: ADME
# HT-29 = test: Antiproliferative activity against human HT-29 cells incubated for 48 hrs by sulforhodamine B assay; type: functional; conditions: HT-29, 48 h; how it was run: as §1
# [11] = Antiproliferative activity against human COLO205 cells incubated for 48 hrs by sulforhodamine B assay; type: functional; conditions: COLO 205, 48 h; how it was run: as §1
# EKVX = test: Antiproliferative activity against human EKVX cells incubated for 48 hrs by sulforhodamine B assay; type: functional
# [12] = molecular target: Phosphatidylinositol 4,5-bisphosphate 3-kinase catalytic subunit delta isoform (Homo sapiens, UniProt O00329); test: Inhibition of PI3K-delta (unknown origin) using PIP2 as substrate incubated for 1 hr by Kinase-Glo luminescent kinase assay
# Chain of Phosphatidylinositol 4,5-bisphosphate 3-kinase catalytic subunit delta isoform (O00329 whole entry, canonical isoform): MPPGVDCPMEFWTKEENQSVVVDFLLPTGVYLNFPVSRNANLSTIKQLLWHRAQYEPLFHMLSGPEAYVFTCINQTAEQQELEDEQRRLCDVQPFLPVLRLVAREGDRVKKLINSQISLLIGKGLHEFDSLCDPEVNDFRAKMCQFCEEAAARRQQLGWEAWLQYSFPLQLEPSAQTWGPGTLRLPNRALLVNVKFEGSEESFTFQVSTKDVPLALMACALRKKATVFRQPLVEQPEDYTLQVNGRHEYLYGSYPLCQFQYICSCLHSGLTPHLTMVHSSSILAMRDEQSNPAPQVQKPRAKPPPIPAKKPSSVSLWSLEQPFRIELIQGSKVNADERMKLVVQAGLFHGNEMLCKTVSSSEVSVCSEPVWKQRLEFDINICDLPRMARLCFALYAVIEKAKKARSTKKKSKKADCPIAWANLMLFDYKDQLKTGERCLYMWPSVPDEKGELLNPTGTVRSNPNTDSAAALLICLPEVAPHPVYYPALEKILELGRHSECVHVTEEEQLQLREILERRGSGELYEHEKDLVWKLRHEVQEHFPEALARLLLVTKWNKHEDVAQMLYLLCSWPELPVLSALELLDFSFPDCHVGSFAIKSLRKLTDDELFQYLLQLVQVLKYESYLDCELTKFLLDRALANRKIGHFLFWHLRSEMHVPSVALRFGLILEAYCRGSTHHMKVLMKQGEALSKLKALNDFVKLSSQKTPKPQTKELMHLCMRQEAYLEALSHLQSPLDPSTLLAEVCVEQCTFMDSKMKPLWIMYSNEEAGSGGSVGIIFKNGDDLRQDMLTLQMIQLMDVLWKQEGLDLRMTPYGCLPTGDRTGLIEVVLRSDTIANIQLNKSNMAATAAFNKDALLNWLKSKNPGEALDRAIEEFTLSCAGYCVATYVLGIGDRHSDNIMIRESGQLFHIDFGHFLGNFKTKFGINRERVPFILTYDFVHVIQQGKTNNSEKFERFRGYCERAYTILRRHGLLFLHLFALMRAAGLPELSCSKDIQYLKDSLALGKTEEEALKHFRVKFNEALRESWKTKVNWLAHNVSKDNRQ
# A549 = test: Antiproliferative activity against human A549 cells incubated for 48 hrs by sulforhodamine B assay; type: functional; conditions: A549, 48 h; how it was run: as §1
# [13] = Antiproliferative activity against human SNB19 cells incubated for 48 hrs by sulforhodamine B assay; type: functional; conditions: SNB-19, 48 h; how it was run: as §1
# ACHN = test: Antiproliferative activity against human ACHN cells incubated for 48 hrs by sulforhodamine B assay; type: functional; how it was run: as §1
# [14] = Antiproliferative activity against human SNB75 cells incubated for 48 hrs by sulforhodamine B assay; type: functional; conditions: SNB-75, 48 h; how it was run: as §1
# NCI-H522 = test: Antiproliferative activity against human NCI-H522 cells incubated for 48 hrs by sulforhodamine B assay; type: functional; conditions: NCI-H522, 48 h; how it was run: as §1
# Mus musculus = test: Toxicity in BALB/C nude mouse xenografted with human Bel7404 cells assessed as reduction in body weight at 30 mg/kg, po qd for 14 consecutive days; type: organism-based; conditions: in vivo
# How it was run: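 Male BALB/C nude mice were implanted with BEL-7404 cells. When tumors reached 100–300 mm³ (after 12 days), mice were randomized to 6 per treatment group and 8 controls. The drug, suspended in 5% polysorbate 80 in water, was given orally once daily for 14 days from day 13. Body weight and mortality were tracked during dosing, and mice were sacrificed on day 29.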
# U-251 = test: Antiproliferative activity against human U251 cells incubated for 48 hrs by sulforhodamine B assay; type: functional; conditions: U-251, 48 h
# [15] = molecular target: Phosphatidylinositol 4,5-bisphosphate 3-kinase catalytic subunit beta isoform (Homo sapiens, UniProt P42338); test: Inhibition of PI3K-beta (unknown origin) at 10 nM after 40 mins by ADP-Glo luminescent kinase assay; how it was run: as §2
# Chain of Phosphatidylinositol 4,5-bisphosphate 3-kinase catalytic subunit beta isoform (P42338 whole entry, looked up, canonical isoform): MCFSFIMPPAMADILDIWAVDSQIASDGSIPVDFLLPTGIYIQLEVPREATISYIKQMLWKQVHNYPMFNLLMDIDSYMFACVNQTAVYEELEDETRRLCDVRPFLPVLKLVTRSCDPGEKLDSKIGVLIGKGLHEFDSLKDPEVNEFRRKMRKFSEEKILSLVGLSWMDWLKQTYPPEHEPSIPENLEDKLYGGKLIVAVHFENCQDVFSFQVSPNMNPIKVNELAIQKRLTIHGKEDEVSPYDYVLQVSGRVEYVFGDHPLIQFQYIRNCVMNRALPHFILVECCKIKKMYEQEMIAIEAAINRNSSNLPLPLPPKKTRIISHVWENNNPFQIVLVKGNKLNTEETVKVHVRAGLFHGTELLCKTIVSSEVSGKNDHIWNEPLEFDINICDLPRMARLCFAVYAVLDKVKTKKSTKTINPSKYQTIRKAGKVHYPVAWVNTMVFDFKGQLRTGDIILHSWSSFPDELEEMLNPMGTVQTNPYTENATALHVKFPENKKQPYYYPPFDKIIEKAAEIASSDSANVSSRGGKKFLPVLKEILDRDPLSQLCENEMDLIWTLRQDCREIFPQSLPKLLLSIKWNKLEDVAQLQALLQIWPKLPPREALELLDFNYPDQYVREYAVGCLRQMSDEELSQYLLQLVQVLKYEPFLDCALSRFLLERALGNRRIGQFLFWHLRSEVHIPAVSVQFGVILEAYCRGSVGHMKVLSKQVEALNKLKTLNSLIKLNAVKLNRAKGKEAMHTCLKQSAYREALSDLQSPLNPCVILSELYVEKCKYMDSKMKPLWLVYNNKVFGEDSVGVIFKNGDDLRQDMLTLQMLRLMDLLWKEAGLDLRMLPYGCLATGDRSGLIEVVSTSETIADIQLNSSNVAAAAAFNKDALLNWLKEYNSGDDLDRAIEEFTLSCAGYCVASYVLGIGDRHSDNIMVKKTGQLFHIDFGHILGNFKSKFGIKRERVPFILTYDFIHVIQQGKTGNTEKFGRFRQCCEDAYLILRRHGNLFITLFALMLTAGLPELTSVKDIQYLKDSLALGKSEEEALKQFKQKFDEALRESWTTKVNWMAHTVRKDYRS
# [16] = Antiproliferative activity against human MOLT4 cells incubated for 48 hrs by sulforhodamine B assay; type: functional; conditions: MOLT-4, 48 h; how it was run: as §1
# [17] = read-out: pLC50 (the source's name) (converted)
smiles,measurement,setting,value
COc1ncc(-c2ccc3nccc(C#CCN4CCN(S(C)(=O)=O)CC4)c3c2)cc1NS(=O)(=O)c1ccc(F)cc1F,GI50,[1],0.0118 µM
same,CC50,[1]; [17],38.9 µM
same,GI50,[2],0.065 µM
same,GI50,786-0,0.0447 µM
same,CC50,786-0; [17],49 µM
same,TGI,786-0; read-out: pTGI (converted),1.45 µM
same,GI50,[3],0.0513 µM
same,CC50,[3]; [17],6.61 µM
same,TGI,[3]; read-out: pTGI (converted),1.1 µM
same,GI50,K562,0.646 µM
same,CC50,K562; [17],> 100 µM
same,TGI,K562; read-out: pTGI (converted),17 µM
same,IC50,MDA-MB-231,1.44 µM
same,GI50,SK-MEL-28,0.0347 µM
same,CC50,SK-MEL-28; [17],5.25 µM
same,TGI,SK-MEL-28; read-out: pTGI (converted),1.05 µM
same,GI50,[4],0.0174 µM
same,CC50,[4]; [17],33.9 µM
same,TGI,[4]; read-out: pTGI (converted),0.229 µM
same,Activity,[5],52%
same,GI50,[6],0.138 µM
same,CC50,[6]; [17],5.75 µM
same,TGI,[6]; read-out: pTGI (converted),1.66 µM
same,GI50,[7],0.1 µM
same,CC50,[7]; [17],41.7 µM
same,TGI,[7]; read-out: pTGI (converted),12.9 µM
same,GI50,[8],0.155 µM
same,CC50,[8]; [17],40.7 µM
same,TGI,[8]; read-out: pTGI (converted),13.8 µM
same,GI50,SK-MEL-5,0.195 µM
same,CC50,SK-MEL-5; [17],2.95 µM
same,TGI,SK-MEL-5; read-out: pTGI (converted),0.55 µM
same,IC50,[9],0.0027 µM
same,half-life,[10],29 min
same,GI50,HT-29,0.0204 µM
same,CC50,HT-29; [17],35.5 µM
same,TGI,HT-29; read-out: pTGI (converted),1.51 µM
same,GI50,[11],0.0427 µM
same,CC50,[11]; [17],7.24 µM
same,TGI,[11]; read-out: pTGI (converted),1.12 µM
same,GI50,EKVX,0.0257 µM
same,CC50,EKVX; [17],42.7 µM
same,IC50,[12],0.014 µM
same,GI50,A549,0.0724 µM
same,CC50,A549; [17],44.7 µM
same,TGI,A549; read-out: pTGI (converted),5.5 µM
same,GI50,[13],0.355 µM
same,CC50,[13]; [17],15.1 µM
same,TGI,[13]; read-out: pTGI (converted),2.51 µM
same,GI50,ACHN,0.0457 µM
same,CC50,ACHN; [17],34.7 µM
same,TGI,ACHN; read-out: pTGI (converted),6.92 µM
same,GI50,[14],0.0107 µM
same,CC50,[14]; [17],28.8 µM
same,TGI,[14]; read-out: pTGI (converted),0.151 µM
same,GI50,NCI-H522,0.178 µM
same,CC50,NCI-H522; [17],5.89 µM
same,TGI,NCI-H522; read-out: pTGI (converted),1.74 µM
same,Activity,Mus musculus,Non-toxic
same,GI50,U-251,0.178 µM
same,CC50,U-251; [17],4.68 µM
same,TGI,U-251; read-out: pTGI (converted),1.51 µM
same,inhibition,[15],69%
same,GI50,[16],0.038 µM
same,CC50,[16]; [17],> 100 µM
same,TGI,[16]; read-out: pTGI (converted),1.15 µM
